Here are results for 1 compound from article PMC5392356 (Nature chemical biology, 2017).

Experiment [1] concerns the target VCB and Brd4^BD2 (Homo sapiens, UniProt O60885+P40337). Kind of experiment: ITC, VCB titrated into PROTAC:BD complex. Format: binding. On the technique in general: In ITC the heat of successive injections is recorded.
The target in experiment [2] is T1, Brd4 (Homo sapiens, UniProt O60885). Kind of experiment: BET protein degradation in HeLa cells, Western blot. The format is cell-based. The following applies: 24 h, 1–3 μM. The method in brief: (§1)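 HeLa cells were kept in DMEM with 10% FBS, […], penicillin/streptomycin at 37 °C, 5% CO2. They were seeded in six-well plates and treated the next day. They were PBS-washed and lysed on ice in RIPA with protease inhibitors, Benzonase and 0.5 mM MgCl2, then sonicated and centrifuged. Protein was quantified by BCA. Immunoblots used Brd2, Brd3, Brd4 and β-actin antibodies with IRDye 800CW secondaries; band intensities were quantified on an Odyssey imager.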

Experiment [3] concerns the target T2, Brd2 (Homo sapiens, UniProt P25440). Described as above. Format: cell-based. The following applies: 24 h. The method in brief:
as §1

The target in experiment [4] is T3, Brd3 (Homo sapiens, UniProt Q15059). Described as above. Conditions: 24 h. Format: cell-based. The method in brief: as §1
Experiment [5] deals with T1, Brd4. Kind of experiment: Isobaric tagging. Conditions: HeLa cells, AT1 1 µM, 24 h; 5,674 proteins quantified. The format is cell-based.
The target in experiment [6] is T2, Brd2. Kind of experiment: Isobaric tagging. The format is cell-based. Conditions: HeLa cells, 24 h, proteomics.
Experiment [7] addresses T3, Brd3. The experiment is described as follows: Isobaric tagging. The format is cell-based. Conditions: HeLa cells, 24 h, proteomics.
The mark [8] stands for this setting: ITC 25 °C, VCB into PROTAC:Brd4^BD2 vs VCB into PROTAC.

Molecules are shown by their SMILES.

VCB and Brd4^BD2, sequence (P40337 54-213, other chains not shown): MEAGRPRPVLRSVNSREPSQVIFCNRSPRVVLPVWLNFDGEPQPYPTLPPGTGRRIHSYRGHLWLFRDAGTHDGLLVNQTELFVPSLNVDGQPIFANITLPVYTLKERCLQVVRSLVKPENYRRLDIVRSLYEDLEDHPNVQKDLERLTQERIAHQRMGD
VCB and Brd4^BD2, sequence (Q15370 1-104, other chains not shown, further chain): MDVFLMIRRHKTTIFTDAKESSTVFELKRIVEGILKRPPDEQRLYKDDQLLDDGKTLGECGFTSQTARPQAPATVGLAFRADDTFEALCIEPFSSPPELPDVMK
VCB and Brd4^BD2, sequence (Q15369 17-112, other chains not shown, further chain): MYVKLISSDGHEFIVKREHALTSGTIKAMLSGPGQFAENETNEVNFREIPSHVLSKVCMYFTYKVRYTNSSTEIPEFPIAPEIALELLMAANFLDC
T3 sequence (Q15059 whole entry): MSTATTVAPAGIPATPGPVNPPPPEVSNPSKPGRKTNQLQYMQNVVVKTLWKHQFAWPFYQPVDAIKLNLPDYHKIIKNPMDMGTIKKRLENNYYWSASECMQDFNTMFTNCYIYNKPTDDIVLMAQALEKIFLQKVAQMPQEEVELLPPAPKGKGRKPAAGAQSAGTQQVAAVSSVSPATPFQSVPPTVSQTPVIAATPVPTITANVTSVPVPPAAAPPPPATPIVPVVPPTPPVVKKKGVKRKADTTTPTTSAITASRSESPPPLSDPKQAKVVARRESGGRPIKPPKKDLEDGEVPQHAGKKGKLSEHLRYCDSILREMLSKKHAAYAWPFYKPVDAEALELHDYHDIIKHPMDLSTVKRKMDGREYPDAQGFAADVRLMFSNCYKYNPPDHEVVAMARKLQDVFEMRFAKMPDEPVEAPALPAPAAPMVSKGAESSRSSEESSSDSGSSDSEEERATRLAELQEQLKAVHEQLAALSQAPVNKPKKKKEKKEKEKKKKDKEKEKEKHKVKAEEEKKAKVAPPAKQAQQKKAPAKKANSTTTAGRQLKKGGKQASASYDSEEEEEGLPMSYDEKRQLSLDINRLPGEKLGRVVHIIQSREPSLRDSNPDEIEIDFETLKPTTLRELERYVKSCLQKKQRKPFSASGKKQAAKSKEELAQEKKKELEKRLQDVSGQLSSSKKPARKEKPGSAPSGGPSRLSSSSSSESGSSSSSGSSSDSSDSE
T2 sequence (P25440 whole entry): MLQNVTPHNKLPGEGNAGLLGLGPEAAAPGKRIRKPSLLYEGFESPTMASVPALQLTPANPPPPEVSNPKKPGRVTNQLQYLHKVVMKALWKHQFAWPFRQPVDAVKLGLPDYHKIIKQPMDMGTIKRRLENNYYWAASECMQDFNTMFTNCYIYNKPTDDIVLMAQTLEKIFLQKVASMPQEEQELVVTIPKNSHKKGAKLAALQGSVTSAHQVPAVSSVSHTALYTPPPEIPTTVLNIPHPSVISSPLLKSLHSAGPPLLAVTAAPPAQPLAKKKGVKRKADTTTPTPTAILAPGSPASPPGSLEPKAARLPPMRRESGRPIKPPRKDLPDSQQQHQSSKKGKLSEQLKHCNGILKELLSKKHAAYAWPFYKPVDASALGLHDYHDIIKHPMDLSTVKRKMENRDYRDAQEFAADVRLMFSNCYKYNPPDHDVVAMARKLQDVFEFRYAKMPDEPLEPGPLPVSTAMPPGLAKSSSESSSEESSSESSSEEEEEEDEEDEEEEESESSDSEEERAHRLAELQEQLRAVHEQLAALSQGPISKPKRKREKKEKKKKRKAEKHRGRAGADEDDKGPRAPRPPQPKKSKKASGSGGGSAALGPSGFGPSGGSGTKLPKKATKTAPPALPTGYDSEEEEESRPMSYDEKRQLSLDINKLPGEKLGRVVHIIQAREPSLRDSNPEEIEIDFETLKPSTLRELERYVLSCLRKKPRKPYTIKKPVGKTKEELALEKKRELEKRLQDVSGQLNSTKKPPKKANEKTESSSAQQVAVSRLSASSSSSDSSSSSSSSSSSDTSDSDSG

For the compound `CC(=O)N[C@H](C(=O)N1C[C@H](O)C[C@H]1C(=O)NCc1ccc(-c2scnc2C)cc1)C(C)(C)SCCCCCCNC(=O)C[C@@H]1N=C(c2ccc(Cl)cc2)c2c(sc(C)c2C)-n2c(C)nnc21` [AT1, (2S,4R)-1-((R)-2-acetamido-3-((6-(2-((S)-4-(4-chlorophenyl)-2,3,9-trimethyl-6H-thieno[3,2-f][1,2,4]triazolo[4,3-a][1,4]diazepin-6-yl)acetamido)hexyl)thio)-3-methylbutanoyl)-4-hydroxy-N-(4-(4-methylthiazol-5-yl)benzyl)pyrrolidine-2-carboxamide], in experiment [1] (setting [8]), the “ΔpKd (pKd ternary − pKd binary)” value came to 0.84 ± 0.07 and the “α (cooperativity, Kd binary/Kd ternary)” value turned out to be 7. In addition, the “ΔG (binary + ternary), stability of ternary complex” value in experiment [1] (ITC, Brd4^BD2) was -20.2 ± 0.2 kcal/mol. Further, the “Brd4 protein level by immunoblot” value in experiment [2] was “depletion of Brd4”. Also, the “activity against Brd2 (protein level by immunoblot)” value in experiment [3] is on record as “negligible activity”. Moreover, the “activity against Brd3 (protein level by immunoblot)” value in experiment [4] is given as “negligible activity”. Moreover, the “Brd4 protein level after treatment (depleted to)” value in experiment [5] is given as ~ 40%. In addition, the “effect on protein level of Brd2” value in experiment [6] is “no effect on protein levels”. Moreover, in experiment [7], the “effect on protein level of Brd3” value is recorded as “no effect on protein levels”.
